From ChEMBL document CHEMBL1221386, “Synthesis and pharmacological evaluation of 3-aryl-3-azolylpropan-1-amines as selective triple serotonin/norepinephrine/dopamine reuptake inhibitors” (Bioorg Med Chem Lett, 2010) come the findings set out here.

The target of data set [1] is T1, Sodium-dependent serotonin transporter (Homo sapiens, UniProt P31645). The data set is described as follows: Inhibition of serotonin reuptake at human SERT expressed in HEK293 cells at 100 nM.
Target sequence in this assay (P31645 whole entry, looked up): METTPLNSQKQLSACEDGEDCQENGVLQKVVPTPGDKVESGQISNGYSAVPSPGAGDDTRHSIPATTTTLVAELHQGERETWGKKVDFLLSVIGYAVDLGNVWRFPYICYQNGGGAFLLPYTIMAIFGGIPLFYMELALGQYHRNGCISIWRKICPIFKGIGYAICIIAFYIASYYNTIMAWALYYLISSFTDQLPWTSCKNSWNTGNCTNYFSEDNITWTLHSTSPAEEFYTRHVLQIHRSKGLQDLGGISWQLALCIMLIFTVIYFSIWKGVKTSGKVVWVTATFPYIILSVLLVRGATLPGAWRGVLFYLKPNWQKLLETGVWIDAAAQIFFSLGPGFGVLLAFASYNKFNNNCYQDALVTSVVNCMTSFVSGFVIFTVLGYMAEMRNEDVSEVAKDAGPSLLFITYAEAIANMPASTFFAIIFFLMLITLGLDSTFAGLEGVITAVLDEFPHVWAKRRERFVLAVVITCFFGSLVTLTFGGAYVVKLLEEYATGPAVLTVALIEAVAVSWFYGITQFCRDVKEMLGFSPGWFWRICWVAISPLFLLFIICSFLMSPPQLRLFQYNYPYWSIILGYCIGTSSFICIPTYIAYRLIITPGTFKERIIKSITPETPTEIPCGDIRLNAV
Data set [2] addresses T2, Sodium-dependent dopamine transporter (Homo sapiens, UniProt Q01959). As to the kind of experiment: Inhibition of dopamine reuptake at human dopamine transporter expressed in CHO cells at 100 nM.
The target of data set [3] is T3, Sodium-dependent noradrenaline transporter (Homo sapiens, UniProt P23975). As to the kind of experiment: Inhibition of norepinephrine reuptake at human NET expressed in MDCK cells at 100 nM.
Data set [4] has as its target Sodium-dependent serotonin transporter (Rattus norvegicus) (UniProt P31652). The data set is described as follows: Displacement of [3H]paroxetine from SERT in rat cerebral cortex at 100 nM.
The subject of data set [5] is Mus musculus. The data set is described as follows: Antidepressant activity in mouse assessed as reduction of mobility time by forced swimming test at 30 mg/kg, ip. The following applies: route intraperitoneal. Further details: scale not given: the % may be the effect or the level left.
The target of data set [6] is Sodium-dependent serotonin transporter (Rattus norvegicus) (UniProt P31652). The data set is described as follows: Displacement of [3H]paroxetine from SERT in rat cerebral cortex at 1 uM. It counts as tissue-based. The method, boiled down: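 Competition binding against 2 nM [3H]paroxetine on freshly prepared rat frontal cortex membranes, homogenized and centrifuged twice at 20,000g, then resuspended in incubation buffer. Tris–HCl pH 7.4 buffer with NaCl and 5 mM KCl. Incubation 2 h at 25 °C, run in triplicate. Nonspecific binding defined with citalopram. Read-out is percent inhibition at 1 µM.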

The target of data set [7] is T1, Sodium-dependent serotonin transporter. As to the kind of experiment: Inhibition of serotonin reuptake at human SERT expressed in HEK293 cells. It is filed as cell-based.
Target sequence in this assay (P31645 whole entry): as the sequence (P31645 whole entry, looked up) above
Data set [8] can be described thus: Half life in rat liver microsomes. It counts as ADME, Microsome. An outline of the steps: (§1)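 Metabolic stability in human or rat liver microsomes. Half-lives measurable up to 60 min.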
In data set [9] the target is T2, Sodium-dependent dopamine transporter. As to the kind of experiment: Inhibition of dopamine reuptake at human dopamine transporter expressed in CHO cells. It is filed as cell-based. The method, boiled down:
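CHO-K1 cells stably expressing human DAT, assayed for [3H]DA uptake in duplicate. Nomifensine served as standard. IC50 determined.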

Data set [10] deals with T3, Sodium-dependent noradrenaline transporter. The data set is described as follows: Inhibition of norepinephrine reuptake at human NET expressed in MDCK cells. It counts as cell-based.
Data set [11] can be described thus: Half life in human liver microsomes. It is filed as ADME, Microsome. The method, boiled down: as §1
For data set [12], the system named is Mus musculus. The data set is described as follows: Potentiation of […]-induced serotonin syndrome like behavior in po dosed mouse. It is filed as functional. As to conditions: read-out: MED. An outline of the steps: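 Mice, oral dosing. For serotonin potentiation, 5-hydroxytryptophan (5-HTP, serotonin precursor) is given to induce serotonin syndrome-like head twitch/stereotypy counts. Response is expressed as % potentiation relative to control group (0%). Minimal effective dose is the lowest dose reaching p <0.05. Doses are in mg/kg.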

For data set [13], the system named is Mus musculus. As to the kind of experiment: Antidepressant activity in po dosed mouse assessed as reduction of mobility time by forced swimming test. As to conditions: read-out: MED. It counts as functional. The method, boiled down:
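Mouse forced swimming test with oral dosing. Read-out is immobility time, expressed as % reduction of immobility. Minimal effective dose is the lowest dose with p <0.05. ED50 is given with 95% confidence limits. Doses are in mg/kg.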

Data set [14] has as its system Mus musculus. As to the kind of experiment: Anxiolytic activity in mouse assessed as inhibition of marble buried at 10 mg/kg, ip by marble burying test. It is filed as functional. As to conditions: route intraperitoneal.

Bounds are passed on as bounds.

Sequence of Sodium-dependent serotonin transporter (Rattus norvegicus) (P31652 whole entry): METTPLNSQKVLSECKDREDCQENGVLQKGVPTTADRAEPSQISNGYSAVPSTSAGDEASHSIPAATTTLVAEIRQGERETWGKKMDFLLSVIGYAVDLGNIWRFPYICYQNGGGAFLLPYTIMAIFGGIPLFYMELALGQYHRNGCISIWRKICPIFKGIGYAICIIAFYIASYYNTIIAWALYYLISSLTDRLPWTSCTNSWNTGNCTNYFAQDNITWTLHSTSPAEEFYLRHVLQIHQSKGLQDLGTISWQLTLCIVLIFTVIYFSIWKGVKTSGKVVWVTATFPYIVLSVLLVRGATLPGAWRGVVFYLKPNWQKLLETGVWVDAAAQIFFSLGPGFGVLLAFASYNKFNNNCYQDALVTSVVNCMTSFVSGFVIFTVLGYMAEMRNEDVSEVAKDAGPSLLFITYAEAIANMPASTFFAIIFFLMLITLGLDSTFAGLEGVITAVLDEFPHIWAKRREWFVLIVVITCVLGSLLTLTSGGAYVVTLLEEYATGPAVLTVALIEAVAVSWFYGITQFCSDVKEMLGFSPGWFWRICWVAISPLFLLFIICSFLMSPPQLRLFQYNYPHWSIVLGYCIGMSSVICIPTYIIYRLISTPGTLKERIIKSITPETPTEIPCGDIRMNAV
T3 sequence (P23975 whole entry): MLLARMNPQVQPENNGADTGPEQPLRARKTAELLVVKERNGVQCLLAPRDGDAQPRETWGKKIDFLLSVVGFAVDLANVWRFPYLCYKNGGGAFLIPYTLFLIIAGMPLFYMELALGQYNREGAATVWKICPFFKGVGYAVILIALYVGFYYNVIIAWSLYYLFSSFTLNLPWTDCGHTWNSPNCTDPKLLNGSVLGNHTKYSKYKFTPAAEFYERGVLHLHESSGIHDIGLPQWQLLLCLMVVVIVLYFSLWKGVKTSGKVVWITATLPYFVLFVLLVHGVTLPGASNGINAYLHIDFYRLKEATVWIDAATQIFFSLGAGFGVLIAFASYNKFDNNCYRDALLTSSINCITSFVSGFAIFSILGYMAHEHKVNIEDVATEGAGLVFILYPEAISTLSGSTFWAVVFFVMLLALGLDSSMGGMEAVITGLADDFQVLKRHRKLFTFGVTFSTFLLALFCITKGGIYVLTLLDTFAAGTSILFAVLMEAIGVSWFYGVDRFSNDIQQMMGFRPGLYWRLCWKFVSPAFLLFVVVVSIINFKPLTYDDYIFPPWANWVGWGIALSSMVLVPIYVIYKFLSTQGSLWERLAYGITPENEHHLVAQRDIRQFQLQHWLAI
T2 sequence (Q01959 whole entry): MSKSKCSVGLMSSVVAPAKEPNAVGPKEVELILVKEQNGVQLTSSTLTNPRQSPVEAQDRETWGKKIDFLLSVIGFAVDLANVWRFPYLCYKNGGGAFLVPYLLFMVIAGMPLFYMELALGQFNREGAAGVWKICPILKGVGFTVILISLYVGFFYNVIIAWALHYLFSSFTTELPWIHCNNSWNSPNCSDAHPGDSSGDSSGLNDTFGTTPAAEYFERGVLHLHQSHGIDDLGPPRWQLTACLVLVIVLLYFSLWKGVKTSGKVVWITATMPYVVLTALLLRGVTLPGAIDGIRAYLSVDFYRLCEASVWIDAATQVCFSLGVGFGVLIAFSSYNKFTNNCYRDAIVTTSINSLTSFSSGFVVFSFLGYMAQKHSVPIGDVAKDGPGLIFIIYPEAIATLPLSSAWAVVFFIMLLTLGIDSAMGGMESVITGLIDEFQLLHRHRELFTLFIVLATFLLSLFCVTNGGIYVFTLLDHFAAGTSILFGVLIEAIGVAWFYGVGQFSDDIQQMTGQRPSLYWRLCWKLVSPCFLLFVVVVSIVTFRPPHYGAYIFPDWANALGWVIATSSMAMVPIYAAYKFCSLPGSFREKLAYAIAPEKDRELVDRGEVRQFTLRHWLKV

As to `CNCC[C@@H](c1ccc2ccccc2c1)n1nnc(C)n1`, the inhibition in [1] was 82%; in data set [2] it was 7%; in data set [3], 79%; in data set [4] it was 60.2%.
`CNCC[C@H](c1ccc(Cl)c(Cl)c1)n1nnc(C)n1`: in data set [4], the inhibition worked out at 20%.
In the case of `CNCC[C@H](c1ccc2ccccc2c1)n1nnc(C)n1`, the inhibition in data set [1] came out at 23%; in [2], 3%; in data set [3], 37%; in data set [4], 34.5%.
Take `CN(C)CCC(c1ccc2ccccc2c1)n1ncnn1` (racemic): the Activity with Mus musculus [5] stood at 43.2%. Besides, the inhibition in [6] turned out to be 85.1%; in data set [1], 41%; in [2] it was 20%; in data set [3] it was 30%. Further, the IC50 in data set [7] is 138 nM; in data set [9], 616 nM; in data set [10] it was 264 nM. Further, the half-life in data set [8] turned out to be 3 min; in data set [11], 50 min.
Turning to `CN(C)CCC(c1ccc2cc(F)ccc2c1)n1ncnn1` (racemic), the values for the half-life in [8] and in data set [11] were 3 min and greater than 60 min, respectively. Besides, the inhibition in data set [1] is 61%; in data set [2], 7%; in data set [3] it was 12%; in [4] it was 74.1%.
For the molecule `CNCCC(c1ccc2ccccc2c1)n1ncnn1` (racemic), the inhibition came out at 90.4% in [6], 78% in data set [1], 10% in data set [2] and 84% in data set [3]. The IC50 in [7] worked out at 32 nM; in [9] it was 1240 nM; in data set [10] it was 13.3 nM. Also, the half-life was 12 min in data set [8] and 49 min in [11].
`CNCCC(c1ccc2ccccc2c1)n1nnc(-c2ccccc2)n1` (racemic): the Activity with Mus musculus [5] was 5.5%. Further, in [6], the inhibition worked out at 98.4%.
For the molecule `CNCCC(c1ccc2cc(F)ccc2c1)n1ncnn1` (racemic), the half-life in data set [8] is 29 min; in data set [11] it was greater than 60 min. Besides, the inhibition was 59% in data set [1], 6% in [2], 25% in data set [3] and 80.1% in data set [4].
Take `CNCCC(c1ccc2cc(F)ccc2c1)n1nnc(C)n1` (racemic): the figures for the half-life in [8] and in data set [11] were 27 min and greater than 60 min, respectively. Moreover, the inhibition in data set [1] is 58%; in data set [2], 10%; in data set [3], 39%; in [4], 81.3%.
As to `CN(C)CCC(c1ccc(Cl)c(Cl)c1)n1ncnn1` (racemic), the inhibition came to 72% in [6], 27% in [1], 58% in data set [2] and 37% in data set [3]. Moreover, the IC50 was found to be 279 nM in [7], 78 nM in data set [9] and 234 nM in data set [10]. Further, the half-life in data set [8] turned out to be 3 min; in data set [11] it was 55 min.
`CNCCC(c1ccc(Cl)c(Cl)c1)n1ncnn1` (racemic): the inhibition was determined as 86% in data set [6], 35% in [1], 48% in data set [2] and 56% in data set [3]. In addition, the IC50 in [7] was determined as 181 nM; in data set [9], 116 nM; in [10] it was 69 nM. The half-life in [8] and in data set [11] was greater than 60 min each time.
As for `CN(C)CCC(c1ccc(Cl)c(Cl)c1)n1nccn1` (racemic), the inhibition in [6] was 69.9%.
The same measure, in the same setting: to `CN(C)CCC(c1ccc(Cl)cc1)n1ncnn1` (racemic) belongs 32.4%.
Take `CN(C)CCC(c1ccc(Cl)cc1Cl)n1ncnn1` (racemic): in [4], the inhibition is -0.2%.
`CN(C)CCC(c1ccc(F)c(F)c1)n1ncnn1` (racemic): the inhibition in [6] worked out at 25.3%.
For the molecule `CN(C)CCC(c1ccc(OCc2ccccc2)cc1)n1ncnn1` (racemic), the inhibition in data set [4] stood at 9.5%.
With `CN(C)CCC(c1ccc2cc(Cl)ccc2c1)n1ncnn1` (racemic), the inhibition was 54.3% in data set [6], 46% in data set [1], 18% in data set [2] and 32% in data set [3].
With `CN(C)CCC(c1ccc2ccccc2c1)n1nnc(-c2ccccc2)n1` (racemic), in [6], the inhibition stood at 92.6%.
As to `CN(C)CCC(c1cccc(Cl)c1)n1ncnn1` (racemic), the inhibition in data set [4] is -5.6%.
Still for that read-out and setting: to `CNCCC(c1ccc(Br)cc1)n1ncnn1` (racemic) belongs 10.7%; to `CNCCC(c1ccc(C(F)(F)F)cc1)n1ncnn1` (racemic), 15.3%.
As to `CNCCC(c1ccc(Cl)c(Cl)c1)n1nnc(C)n1` (racemic), the inhibition in data set [6] is 86%.
For the molecule `CNCCC(c1ccc(Cl)c(Cl)c1Cl)n1ncnn1` (racemic), the inhibition in data set [4] came to 39.1%.
As to `CNCCC(c1ccc(Cl)cc1)n1ncnn1` (racemic), the inhibition in data set [6] was 41.1%.
Regarding `CNCCC(c1ccc(OC(F)(F)F)cc1)n1ncnn1` (racemic), the inhibition in data set [4] turned out to be 3.1%.
For the molecule `CNCCC(c1ccc(Oc2ccccc2)cc1)n1ncnn1` (racemic), in data set [4], the inhibition is -1.7%.
On to `CNCCC(c1ccc2cc(C)ccc2c1)n1ncnn1` (racemic), for which the inhibition in [6] turned out to be 93.3%; in [1] it was 93%; in data set [2] it was 3%; in data set [3] it was 55%.
In the case of `CNCCC(c1ccc2cc(Cl)ccc2c1)n1ncnn1` (racemic), the inhibition in data set [6] is 52.1%; in data set [1], -4%; in data set [3], 20%.
Turning to `CNCCC(c1ccc2cc(OC)ccc2c1)n1ncnn1` (racemic), the inhibition in data set [1] is 88%; in data set [2], 4%; in data set [3] it was 70%; in data set [4], 81.2%.
In the same order, the values of `CNCCC(c1ccc2cc(OC)ccc2c1)n1nnc(C)n1` (racemic) are 82%, 3%, 84% and 80.2%.
Take `CNCCC(c1ccc2ccccc2c1)n1nnc(C)n1` (racemic): the inhibition in [6] was found to be 93.6%.
On the same count and under the same terms, to `CNCCC(c1cccc2ccccc12)n1ncnn1` (racemic) belongs 51.6%.
Regarding `CNCCC(c1ccccc1Cl)n1nnc(C)n1` (racemic), in [4], the inhibition is 5.9%.
In the case of `COc1ccc(C(CCN(C)C)n2ncnn2)cc1Cl` (racemic), the inhibition in data set [6] came to 39.9%.
As for `COc1ccc(C(CCN(C)C)n2ncnn2)cc1OC` (racemic), in [4], the inhibition was found to be 12.9%.
As for `COc1ccc2cc(C(CCN(C)C)n3ncnn3)ccc2c1` (racemic), the inhibition in [1] stood at 44%; in data set [2] it was 36%; in [3], 39%; in data set [4], 33.6%.
`Cc1ccc(C(CCN(C)C)n2ncnn2)cc1C` (racemic): in [6], the inhibition came to 49.2%.
Take `Cc1ccc2cc(C(CCN(C)C)n3ncnn3)ccc2c1` (racemic): the inhibition in data set [6] came to 87.7%.
Turning to `Cc1nnn(C(CCN(C)C)c2ccc(C(C)(C)C)cc2)n1` (racemic), in [4], the inhibition was -3%.
For `Cc1nnn(C(CCN(C)C)c2ccc(Cl)c(Cl)c2)n1` (racemic), the inhibition in data set [6] was found to be 69.4%.
With `Cc1nnn(C(CCN(C)C)c2ccc3cc(F)ccc3c2)n1` (racemic), the inhibition in data set [1] is 61%; in [2], 6%; in data set [3], 10%; in data set [4], 67.5%.
In the case of `Cc1nnn(C(CCN(C)C)c2ccc3ccccc3c2)n1` (racemic), the inhibition in data set [6] is 85%.
Consider `CNCCC(Oc1ccc(C(F)(F)F)cc1)c1ccccc1` (stereo not given) [FLUOXETINE], for which the minimal effective dose turned out to be 3 mg/kg in the data set on Mus musculus [12] and 50 mg/kg in the data set on Mus musculus [13]. Moreover, the inhibition in vivo at 10 mg/kg in the data set with Mus musculus [14] was determined as 60.3%.
